Experimental data from ChEMBL document CHEMBL3044558, “Structure-activity relationship development of dihaloaryl triazole compounds as insecticides and acaricides. 1. Phenyl thiophen-2-yl triazoles” (2007).
In brackets after ≈: the same amount, converted by molar mass. Activity calls are given as the source filed them. No cut-off for these calls is given here.

Columns and labels:
Aphis gossypii [1] = tested on: Aphis gossypii
Aphis gossypii [2] = test: Insecticidal activity against Aphis gossypii (cotton aphid) infested one week old Crookneck squash plants assessed as insect mortality measured after 3 days post compound application under green house conditions; format: functional; conditions: for LC50: Aphis gossypii, 72 h
Spodoptera exigua [3] = test: Insecticidal activity against Spodoptera exigua second-instar larvae feeded on 400 ppm compound treated lepidopteran diet assessed as insect mortality measured 5 days post compound treatment under green house conditions; format: functional; conditions: at 400 ppm
Spodoptera exigua [4] = test: Insecticidal activity against Spodoptera exigua second-instar larvae feeded on 25 ppm compound treated lepidopteran diet assessed as insect mortality measured 5 days post compound treatment under green house conditions; format: functional
Trichoplusia ni [5] = test: Insecticidal activity against Trichoplusia ni (cabbage looper) second-instar larvae infested on 400 ppm compound pre-treated cabbage leaf disk assessed as insect mortality measured 5 days post compound treatment under green house conditions; format: functional; conditions: at 400 ppm
Tetranychus urticae [6] = test: Insecticidal activity against female Tetranychus urticae (two-spotted spider mite) infested cotton leaf disks followed by 2.5 ppm compound spraying after oviposit assessed as insect mortality measured after 6 days post compound application under green house conditions; format: functional; conditions: foliar, 144 h
Trichoplusia ni [7] = test: Insecticidal activity against Trichoplusia ni (cabbage looper) second-instar larvae infested on 25 ppm compound pre-treated cabbage leaf disk assessed as insect mortality measured 5 days post compound treatment under green house conditions; format: functional
In short: (§1)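 Leaf disks treated, air-dried and placed singly in cups. Cotton cotyledon disks each get one second-instar tobacco budworm larva; cabbage leaf disks each get one second-instar cabbage looper larva. Cups are capped and held in a growth chamber at 25 °C, 50-55% RH, 14 h light/10 h dark for 5 days.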

Heliothis virescens [8] = test: Insecticidal activity against Heliothis virescens (tobacco budworm) second-instar larvae infested on 25 ppm compound pre-treated cotton cotyledon disk assessed as insect mortality measured 5 days post compound treatment under green house conditions; format: functional
In short: as §1

Bemisia tabaci [9] = tested on: Bemisia tabaci
Heliothis virescens [10] = test: Insecticidal activity against Heliothis virescens (tobacco budworm) second-instar larvae infested on 400 ppm compound pre-treated cotton cotyledon disk assessed as insect mortality measured 5 days post compound treatment under green house conditions; format: functional
Myzus persicae = test: Insecticidal activity against Myzus persicae (green peach aphid) assessed as insect mortality at 50 ppm; format: functional
Spodoptera exigua [11] = test: Insecticidal activity against Spodoptera exigua second-instar larvae feeded on compound treated lepidopteran diet assessed as insect mortality measured 5 days post compound treatment under green house conditions; format: functional; conditions: Spodoptera exigua, 120 h
Trichoplusia ni [12] = test: Insecticidal activity against Trichoplusia ni (cabbage looper) second-instar larvae infested on compound pre-treated cabbage leaf disk assessed as insect mortality measured 5 days post compound treatment under green house conditions; format: functional; conditions: Trichoplusia ni, foliar
In short: as §1

Aphis gossypii [13] = test: Insecticidal activity against Aphis gossypii (cotton aphid) infested one week old Crookneck squash plants assessed as insect mortality at 5 ppm measured after 3 days post compound application under green house conditions; format: functional; conditions: 72 h
Trichoplusia ni [14] = tested on: Trichoplusia ni
Aphis gossypii [15] = test: Insecticidal activity against Aphis gossypii (cotton aphid) infested one week old Crookneck squash plants assessed as insect mortality at 50 ppm measured after 3 days post compound application under green house conditions; format: functional; conditions: 72 h
Heliothis virescens [16] = test: Insecticidal activity against Heliothis virescens (tobacco budworm) second-instar larvae infested on compound pre-treated cotton cotyledon disk assessed as insect mortality measured 5 days post compound treatment under green house conditions; format: functional; conditions: for LC50: Heliothis virescens
In short: as §1

Tetranychus urticae [17] = test: Insecticidal activity against female Tetranychus urticae (two-spotted spider mite) infested cotton leaf disks followed compound spraying after oviposit assessed as insect mortality measured after 6 days post compound application under green house conditions; format: functional; conditions: for LC50: Tetranychus urticae, foliar, 144 h
Bemisia tabaci [18] = test: Insecticidal activity against Bemisia tabaci (sweet potato whitefly) second-instar larvae infested five weeks old cotton plants followed by compound 250 ppm compound spraying after insect oviposit assessed as insect mortality measured 13 days post compound treatment under green house conditions; format: functional

Row | SMILES | LC50 (Aphis gossypii [2]) [µg/mL] | mortality (Spodoptera exigua [3]) [%] | mortality (Spodoptera exigua [4]) [%] | mortality (Trichoplusia ni [5]) [%] | mortality at 2.5 ppm (Tetranychus urticae [6]) [%] | mortality (Trichoplusia ni [7]) [%] | mortality (Heliothis virescens [8]) [%] | mortality (Bemisia tabaci [9]) | mortality (Heliothis virescens [10]) [%] | LC50 (Myzus persicae) [µg/mL] | LC50 (Spodoptera exigua [11]) [µg/mL] | LC50 (Trichoplusia ni [12]) [µg/mL] | mortality at 50 ppm (Aphis gossypii [15]) [%] | LC50 (Heliothis virescens [16]) [µg/mL] | LC50 (Tetranychus urticae [17]) [µg/mL] | other results
1 | Cc1cc(-c2ccc(F)c(Cl)c2)sc1-c1nc(-c2c(F)cccc2Cl)nn1C | 9.28 (≈ 21.3 µM) | 80 | 0 | 90 | 60 | 60 | 0 | inactive | 90 | 55 (≈ 126 µM) |  |  |  |  |  | mortality (Aphis gossypii [1]): inactive
2 | Cc1cc(-c2cccc(OC(F)(F)C(F)Cl)c2)sc1-c1nc(-c2c(F)cccc2Cl)nn1C (stereo unspecified) |  | 60 |  |  | 90 |  |  | inactive | 90 | 75 (≈ 145 µM) | 23.1 (≈ 44.7 µM) | < 1.6 | 90 | 4.38 (≈ 8.48 µM) |  | mortality at 5 ppm (Aphis gossypii [13]): 91%; mortality (Trichoplusia ni [14]): inactive; LC90 (Heliothis virescens [16]): 151 ppm
3 | Cc1cc(-c2ccc(Cl)cc2F)sc1-c1nc(-c2c(F)cccc2Cl)nn1C | 4.93 (≈ 11.3 µM) | 70 | 0 | 90 | 90 | 40 | 20 | inactive | 90 | 91 (≈ 209 µM) |  |  | < 50 |  |  | 
4 | Cc1cc(-c2ccc(OC(F)(F)C(F)Cl)cc2)sc1-c1nc(-c2c(F)cccc2Cl)nn1C (stereo unspecified) | < 0.5 | 60 |  | 90 | 90 |  |  |  | 90 | < 3.1 | < 1.79 | < 1.6 | 90 | < 1.6 | < 0.1 | LC90 (Tetranychus urticae [17]): 2.07 ppm; mortality (Bemisia tabaci [18]): <50%
5 | Cc1c(Br)csc1-c1nc(-c2c(F)cccc2Cl)nn1C | 0.7 (≈ 1.81 µM) |  |  |  |  |  |  |  |  | 0.8 (≈ 2.07 µM) |  |  |  |  | 0.29 (≈ 0.75 µM) | 
6 | Cc1cc(-c2ccc(OC(F)(F)F)cc2)sc1-c1nc(-c2c(F)cccc2Cl)nn1C | 0.5 (≈ 1.07 µM) | 90 |  | 90 | 90 |  |  | inactive | 80 | 13.7 (≈ 29.3 µM) | < 1.6 | < 1.6 | 60 | 225 (≈ 481 µM) | < 0.04 | LC90 (Aphis gossypii [2]): 12.8 ppm; LC90 (Tetranychus urticae [17]): 0.151 ppm
7 | Cc1cc(-c2ccc(F)c(F)c2)sc1-c1nc(-c2c(F)cccc2Cl)nn1C | 4.41 (≈ 10.5 µM) | 90 | 0 | 90 | 60 | 40 | 20 |  | 90 | 88 (≈ 210 µM) |  |  | < 50 |  |  | LC90 (Aphis gossypii [2]): 22.3 ppm; mortality (Bemisia tabaci [18]): 90%
